Source: ChEMBL document CHEMBL4014327 (J Med Chem, 2017)
Values after ≈ are worked out from the molar mass of the structure shown.

Columns and labels:
[1] = molecular target: T1, Interleukin-1 receptor-associated kinase 4 (Homo sapiens) (UniProt Q9NWZ3); assay: Inhibition of recombinant human full length His-tagged IRAK4 expressed in baculovirus at 200 nM
T1 sequence (whole entry): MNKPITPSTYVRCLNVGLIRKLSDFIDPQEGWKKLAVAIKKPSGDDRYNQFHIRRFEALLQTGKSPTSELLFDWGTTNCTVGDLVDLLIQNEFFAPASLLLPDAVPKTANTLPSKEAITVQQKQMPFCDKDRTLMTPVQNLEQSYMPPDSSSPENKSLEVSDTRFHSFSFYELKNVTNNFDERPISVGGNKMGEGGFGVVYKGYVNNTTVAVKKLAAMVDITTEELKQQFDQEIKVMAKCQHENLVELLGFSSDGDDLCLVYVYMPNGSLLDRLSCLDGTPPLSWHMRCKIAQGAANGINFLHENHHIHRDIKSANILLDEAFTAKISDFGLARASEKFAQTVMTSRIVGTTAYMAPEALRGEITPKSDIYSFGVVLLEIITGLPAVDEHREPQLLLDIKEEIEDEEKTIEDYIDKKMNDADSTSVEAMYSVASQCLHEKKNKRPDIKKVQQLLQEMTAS

[2] = Solubility of compound in simulated fasted state intestinal fluid at pH 6.5; assay type: physicochemical
In short: (§1)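 Solubility of crystalline material measured in phosphate-buffered saline pH 6.7, unbuffered water pH 8.1 and simulated fasted-state intestinal fluid pH 6.5, reported in μg/mL.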

[3] = molecular target: Vascular endothelial growth factor receptor 2 (Homo sapiens, UniProt P35968); assay: Inhibition of human recombinant VEGFR2 at 10 uM using CAGAGAIETDKEYYTVKD as substrate after 60 mins by Lance method
CYP2D6 = CYP2D6 (Homo sapiens, UniProt P10635); assay: Inhibition of CYP2D6 in human liver microsomes at 3 uM; assay type: ADME
[4] = molecular target: Casein kinase I isoform gamma-2 (Homo sapiens) (UniProt P78368); assay: Inhibition of CK1gamma2 in human THP1 cell lysate at 200 nM
Plasma [5] = assay: Free plasma concentration in Sprague-Dawley rat LPS model at 3 mg/kg, po after 2.5 hrs; assay type: ADME, organism-based; settings: in vivo
In short: (§2)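 Male Sprague−Dawley rats, 6−8 weeks old, n = 6−9 per group. Dosed orally at 0.3, 1, 3 or 30 mg/kg in 0.5% methylcellulose/2% Tween 80 in water. Ultrapure LPS 0.01 mg/kg iv given 1 h after dosing. Plasma exposure taken 2.5 h after oral dosing and reported as free concentration using fraction unbound in rat plasma.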

[6] = molecular target: Interleukin-1 receptor-associated kinase 1 (Homo sapiens) (UniProt P51617); assay: Inhibition of recombinant human GST-tagged IRAK1 expressed in baculovirus at 200 nM
Plasma [7] = assay: Free plasma concentration in Sprague-Dawley rat LPS model at 30 mg/kg, po after 2.5 hrs; assay type: ADME, organism-based; settings: in vivo; in short: as §2
[8] = Half life in Wistar Han rat at 1 mg/kg, iv administered as single dose; assay type: ADME, organism-based; settings: in vivo
[9] = Half life in Beagle dog at 1 mg/kg, iv administered as single dose; assay type: ADME, organism-based, Canis lupus familiaris; settings: in vivo
[10] = molecular target: Casein kinase I delta/epsilon (Homo sapiens) (UniProt P48730+P49674); assay: Inhibition of CK1-delta/epsilon in human THP1 cell lysate at 200 nM
Cytochrome P450 2B6 = Cytochrome P450 2B6 (Homo sapiens, UniProt P20813); assay: Time dependent inhibition of CYP2B6 in human liver microsomes at 100 uM; assay type: ADME
In short: (§3)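 Time-dependent inhibition assessed in pooled human liver microsomes with probe substrates, test compound at 100 μM.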

[11] = molecular target: Leucine-rich repeat serine/threonine-protein kinase 2 (Homo sapiens) (UniProt Q5S007); assay: Inhibition of recombinant human GST-tagged LRRK2 expressed in baculovirus at 200 nM
Cytochrome P450 2C9 = Cytochrome P450 2C9 (Homo sapiens, UniProt P11712); assay: Time dependent inhibition of CYP2C9 in human liver microsomes at 100 uM; assay type: ADME; in short: as §3
CYP1A2 = CYP1A2 (Homo sapiens, UniProt P05177); assay: Inhibition of CYP1A2 in human liver microsomes at 3 uM; assay type: ADME
Rattus norvegicus [12] = assay: Plasma clearance in Wistar Han rat at 1 mg/kg, iv administered as single dose; assay type: ADME, organism-based; settings: in vivo
Cynomolgus monkey = assay: Plasma clearance in cynomolgus monkey at 1 mg/kg, iv administered as single dose; assay type: ADME, organism-based, Macaca fascicularis; settings: in vivo
Rattus norvegicus [13] = assay: Inhibition of LPS induced TNFalpha secretion in Sprague-Dawley rat assessed as decrease in TNFalpha level in serum at 1 mg/kg, po pretreated for 1 hr followed by LPS challenge measured after 1.5 hrs relative to control; assay type: functional
In short: (§4)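 Male Sprague-Dawley rats, 6-8 weeks old, n = 6-9 per group. Test article was given orally at 0.3, 1, 3 or 30 mg/kg as a solution or suspension in 0.5% methylcellulose and 2% Tween 80 in water; controls received vehicle alone. Ultrapure LPS (0.01 mg/kg) was given iv 1 h later. Blood was drawn 1.5 h after challenge, and serum TNF was measured by MSD.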

[14] = Apparent permeability in RRCK cells from apical to basolateral side; assay type: ADME, cell-based, Canis lupus familiaris, MDCKII-LE; settings: dog, MDCK
In short: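 RRCK cell monolayer permeability assay; apparent permeability reported in cm/s.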

[15] = Half life in cynomolgus monkey at 5 mg/kg, po administered as single dose; assay type: ADME, organism-based, Macaca fascicularis; settings: in vivo
[16] = Oral bioavailability in cynomolgus monkey at 5 mg/kg administered as single dose; assay type: ADME, organism-based, Macaca fascicularis; settings: in vivo
Rattus norvegicus [17] = assay: Inhibition of LPS induced TNFalpha secretion in Sprague-Dawley rat assessed as decrease in TNFalpha level in serum at 0.3 mg/kg, po pretreated for 1 hr followed by LPS challenge measured after 1.5 hrs relative to control; assay type: functional; in short: as §4
[18] = Lipophilicity, log D of compound; assay type: physicochemical; settings: octanol/water
[19] = molecular target: Dual specificity protein kinase CLK4 (Homo sapiens) (UniProt Q9HAZ1); assay: Inhibition of recombinant human full length GST-tagged CLK4 expressed in baculovirus at 200 nM
[20] = Solubility of compound in phosphate buffer at pH 6.7; assay type: physicochemical; in short: as §1
[21] = molecular target: MAP kinase-interacting serine/threonine-protein kinase 2 (Homo sapiens) (UniProt Q9HBH9); assay: Inhibition of N-terminal-GST-tagged human full length MNK2 expressed in baculovirus at 200 nM
MAP kinase-interacting serine/threonine-protein kinase 2 (Homo sapiens), sequence (Q9HBH9 whole entry, looked up): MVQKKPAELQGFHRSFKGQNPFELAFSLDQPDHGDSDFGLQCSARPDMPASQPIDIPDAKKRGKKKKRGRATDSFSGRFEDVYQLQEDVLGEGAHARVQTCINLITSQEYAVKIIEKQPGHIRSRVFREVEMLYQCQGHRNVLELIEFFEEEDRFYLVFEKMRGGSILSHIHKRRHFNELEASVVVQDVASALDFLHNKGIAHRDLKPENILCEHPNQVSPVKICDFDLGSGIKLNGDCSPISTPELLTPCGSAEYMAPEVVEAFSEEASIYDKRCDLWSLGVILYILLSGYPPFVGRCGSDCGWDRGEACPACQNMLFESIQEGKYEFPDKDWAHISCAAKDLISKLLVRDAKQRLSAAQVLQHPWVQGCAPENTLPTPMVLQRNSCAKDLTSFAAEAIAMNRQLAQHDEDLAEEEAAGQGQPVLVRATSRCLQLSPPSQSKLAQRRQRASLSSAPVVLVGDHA

Casein kinase I isoform gamma-2 (Homo sapiens), sequence (P78368 whole entry, looked up, canonical isoform): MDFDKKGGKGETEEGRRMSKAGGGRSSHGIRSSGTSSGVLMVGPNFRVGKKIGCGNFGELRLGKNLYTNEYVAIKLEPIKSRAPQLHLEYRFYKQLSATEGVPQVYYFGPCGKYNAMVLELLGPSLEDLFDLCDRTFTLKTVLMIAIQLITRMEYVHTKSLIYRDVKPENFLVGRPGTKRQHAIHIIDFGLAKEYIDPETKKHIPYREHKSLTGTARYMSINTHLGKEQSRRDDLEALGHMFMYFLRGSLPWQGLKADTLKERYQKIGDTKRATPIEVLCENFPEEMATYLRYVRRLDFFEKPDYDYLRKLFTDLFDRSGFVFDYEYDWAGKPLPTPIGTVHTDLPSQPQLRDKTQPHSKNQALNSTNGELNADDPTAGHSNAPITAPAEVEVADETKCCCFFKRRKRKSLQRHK
Cytochrome P450 2C9, sequence (P11712 whole entry): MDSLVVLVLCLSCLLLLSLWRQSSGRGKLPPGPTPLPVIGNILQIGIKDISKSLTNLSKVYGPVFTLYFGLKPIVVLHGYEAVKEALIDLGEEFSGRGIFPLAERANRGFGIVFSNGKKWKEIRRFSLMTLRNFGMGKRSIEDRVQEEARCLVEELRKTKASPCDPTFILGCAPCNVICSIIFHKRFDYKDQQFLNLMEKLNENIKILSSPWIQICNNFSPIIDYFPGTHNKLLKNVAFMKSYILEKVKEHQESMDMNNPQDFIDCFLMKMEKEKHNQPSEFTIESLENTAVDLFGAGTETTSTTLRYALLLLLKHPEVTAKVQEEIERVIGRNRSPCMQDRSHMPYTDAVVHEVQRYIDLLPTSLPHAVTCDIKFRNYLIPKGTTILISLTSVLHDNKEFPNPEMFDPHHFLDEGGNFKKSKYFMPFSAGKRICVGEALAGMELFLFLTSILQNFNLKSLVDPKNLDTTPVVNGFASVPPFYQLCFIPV
Leucine-rich repeat serine/threonine-protein kinase 2 (Homo sapiens), sequence (Q5S007 whole entry): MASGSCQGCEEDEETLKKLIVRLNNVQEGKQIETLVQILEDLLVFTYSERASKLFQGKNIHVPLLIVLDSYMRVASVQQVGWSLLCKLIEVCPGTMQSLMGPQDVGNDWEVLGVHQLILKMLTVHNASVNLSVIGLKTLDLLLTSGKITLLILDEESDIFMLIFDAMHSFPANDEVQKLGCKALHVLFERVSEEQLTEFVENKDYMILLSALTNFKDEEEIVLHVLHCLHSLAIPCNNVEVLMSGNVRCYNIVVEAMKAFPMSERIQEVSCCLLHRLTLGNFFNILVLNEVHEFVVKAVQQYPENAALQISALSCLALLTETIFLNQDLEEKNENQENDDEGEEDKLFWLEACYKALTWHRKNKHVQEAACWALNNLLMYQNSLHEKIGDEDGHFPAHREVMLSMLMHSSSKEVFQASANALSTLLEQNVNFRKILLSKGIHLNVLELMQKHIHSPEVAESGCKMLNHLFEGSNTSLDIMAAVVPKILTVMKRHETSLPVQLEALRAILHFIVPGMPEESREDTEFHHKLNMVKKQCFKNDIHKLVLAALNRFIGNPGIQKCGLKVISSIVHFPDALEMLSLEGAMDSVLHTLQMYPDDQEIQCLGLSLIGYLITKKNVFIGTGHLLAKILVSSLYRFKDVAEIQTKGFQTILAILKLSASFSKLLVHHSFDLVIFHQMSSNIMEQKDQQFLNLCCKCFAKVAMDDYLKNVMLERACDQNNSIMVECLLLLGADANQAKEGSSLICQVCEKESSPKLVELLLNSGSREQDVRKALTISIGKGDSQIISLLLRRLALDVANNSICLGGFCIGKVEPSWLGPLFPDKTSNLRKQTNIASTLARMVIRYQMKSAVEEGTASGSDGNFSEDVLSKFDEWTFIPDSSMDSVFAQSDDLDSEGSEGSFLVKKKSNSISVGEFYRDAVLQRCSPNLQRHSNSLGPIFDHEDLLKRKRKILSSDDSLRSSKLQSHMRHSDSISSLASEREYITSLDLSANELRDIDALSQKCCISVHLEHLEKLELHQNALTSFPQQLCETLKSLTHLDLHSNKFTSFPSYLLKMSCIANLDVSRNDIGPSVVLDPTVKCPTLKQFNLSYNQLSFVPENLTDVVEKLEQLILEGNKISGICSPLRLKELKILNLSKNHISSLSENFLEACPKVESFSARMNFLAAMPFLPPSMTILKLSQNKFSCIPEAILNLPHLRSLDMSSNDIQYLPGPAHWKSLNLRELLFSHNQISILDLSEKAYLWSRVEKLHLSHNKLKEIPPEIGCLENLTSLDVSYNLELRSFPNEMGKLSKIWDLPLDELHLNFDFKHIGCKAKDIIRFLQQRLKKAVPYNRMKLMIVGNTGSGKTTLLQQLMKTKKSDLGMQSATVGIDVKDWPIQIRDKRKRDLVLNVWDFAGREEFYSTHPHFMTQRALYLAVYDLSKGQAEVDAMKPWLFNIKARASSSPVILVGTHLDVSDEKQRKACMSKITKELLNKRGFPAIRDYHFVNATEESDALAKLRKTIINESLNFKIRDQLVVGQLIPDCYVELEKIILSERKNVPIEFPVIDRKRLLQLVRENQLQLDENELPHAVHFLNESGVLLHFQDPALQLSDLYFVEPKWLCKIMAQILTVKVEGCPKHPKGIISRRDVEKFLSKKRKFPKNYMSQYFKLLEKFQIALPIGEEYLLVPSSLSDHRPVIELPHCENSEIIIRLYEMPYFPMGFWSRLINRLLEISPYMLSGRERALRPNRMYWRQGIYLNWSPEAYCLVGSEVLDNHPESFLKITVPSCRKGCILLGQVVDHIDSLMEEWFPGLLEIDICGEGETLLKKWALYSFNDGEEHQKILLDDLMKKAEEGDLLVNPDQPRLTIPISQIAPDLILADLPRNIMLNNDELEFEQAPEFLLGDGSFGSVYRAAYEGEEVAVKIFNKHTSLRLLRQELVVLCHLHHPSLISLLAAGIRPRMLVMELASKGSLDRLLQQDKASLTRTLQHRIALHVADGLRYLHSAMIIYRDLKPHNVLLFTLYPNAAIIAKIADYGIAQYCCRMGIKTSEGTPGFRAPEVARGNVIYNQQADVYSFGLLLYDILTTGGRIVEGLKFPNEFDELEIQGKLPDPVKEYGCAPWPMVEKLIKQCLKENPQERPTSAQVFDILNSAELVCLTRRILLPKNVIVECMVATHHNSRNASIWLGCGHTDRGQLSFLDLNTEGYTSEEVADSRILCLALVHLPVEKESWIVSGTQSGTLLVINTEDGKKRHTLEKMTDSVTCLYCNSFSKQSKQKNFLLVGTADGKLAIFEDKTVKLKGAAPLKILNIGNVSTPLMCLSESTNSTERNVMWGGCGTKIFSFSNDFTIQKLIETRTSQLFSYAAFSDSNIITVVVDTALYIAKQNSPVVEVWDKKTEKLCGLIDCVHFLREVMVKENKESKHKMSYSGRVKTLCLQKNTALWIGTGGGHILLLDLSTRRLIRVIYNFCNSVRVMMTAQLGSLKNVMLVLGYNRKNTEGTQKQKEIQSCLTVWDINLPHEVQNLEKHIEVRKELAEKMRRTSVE
CYP1A2, sequence (P05177 whole entry): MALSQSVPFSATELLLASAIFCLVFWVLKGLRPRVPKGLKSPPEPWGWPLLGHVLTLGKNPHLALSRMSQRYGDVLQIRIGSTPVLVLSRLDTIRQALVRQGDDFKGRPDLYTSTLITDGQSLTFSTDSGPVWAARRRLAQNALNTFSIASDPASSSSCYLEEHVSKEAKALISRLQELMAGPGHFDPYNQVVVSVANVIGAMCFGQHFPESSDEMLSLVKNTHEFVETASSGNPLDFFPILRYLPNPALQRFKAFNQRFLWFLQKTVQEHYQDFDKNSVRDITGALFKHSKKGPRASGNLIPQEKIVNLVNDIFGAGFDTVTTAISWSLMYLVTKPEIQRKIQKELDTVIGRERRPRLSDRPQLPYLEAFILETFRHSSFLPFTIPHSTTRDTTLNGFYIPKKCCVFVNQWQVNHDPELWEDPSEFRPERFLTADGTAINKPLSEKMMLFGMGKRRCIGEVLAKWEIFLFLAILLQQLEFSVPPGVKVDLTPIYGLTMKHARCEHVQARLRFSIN
CYP2D6, sequence (P10635 whole entry, canonical isoform): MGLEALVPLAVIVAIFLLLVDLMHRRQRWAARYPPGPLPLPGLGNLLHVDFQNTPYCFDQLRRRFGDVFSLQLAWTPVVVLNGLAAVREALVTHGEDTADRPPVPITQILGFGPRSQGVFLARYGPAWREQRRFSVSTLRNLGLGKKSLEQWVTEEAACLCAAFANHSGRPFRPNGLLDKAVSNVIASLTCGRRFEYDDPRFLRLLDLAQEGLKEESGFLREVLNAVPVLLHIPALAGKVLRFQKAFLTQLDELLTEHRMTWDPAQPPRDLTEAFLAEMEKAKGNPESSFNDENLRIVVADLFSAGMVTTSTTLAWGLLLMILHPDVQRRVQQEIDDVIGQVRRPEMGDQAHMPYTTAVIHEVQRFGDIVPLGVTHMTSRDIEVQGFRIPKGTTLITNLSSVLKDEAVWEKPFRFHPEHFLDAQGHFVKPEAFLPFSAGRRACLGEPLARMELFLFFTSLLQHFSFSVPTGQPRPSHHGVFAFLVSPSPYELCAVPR

With CC[C@@H]1[C@H](F)C(=O)N[C@@H]1COc1nccc2cc(C(N)=O)c(OC)cc12 [ZIMLOVISERTIB] the inhibition [1] was 100%, the solubility [2] was 62 µg/mL (≈ 172 µM) and the inhibition [3] was over 50%. For the same molecule, the inhibition at 3 µM (CYP2D6) was under 5%, the inhibition [4] was over 50% and the “Cp(f)” value (Plasma [5]) was 19 nM. For the same molecule, the inhibition [6] was over 70%, the “Cp(f)” value (Plasma [7]) was 150 nM and the half-life [8] was 0.6 h. The half-life [9] was 1.1 h, the inhibition [10] was over 50% and the TDI (Cytochrome P450 2B6) was “Not Active”. The inhibition [11] was over 70%, the TDI (Cytochrome P450 2C9) was “Not Active” and the inhibition at 3 µM (CYP1A2) was under 5%. For the same molecule, the clearance (Rattus norvegicus [12]) was 56 mL/min/kg, the clearance (Cynomolgus monkey) was 10 mL/min/kg and the inhibition in vivo at 1 mg/kg (Rattus norvegicus [13]) was 52%. The Papp A→B [14] was 9.6 ×10⁻⁶ cm/s, the half-life [15] was 6.2 h and the bioavailability [16] was 6.9%. It also gave an inhibition in vivo at 0.3 mg/kg (Rattus norvegicus [17]) of 12%, a logD [18] of 2 and an inhibition [19] of over 70%. It also gave a solubility [20] of 57 µg/mL (≈ 158 µM) and an inhibition [21] of over 70%.
